Assay [1] deals with HL-60. The assay is described as follows: Cytotoxic activity against Human promyelocytic Leukemia HL-60 Concentration of agent required to reduce cell viability by 90%. Type of assay: functional. In a few lines:
(§1)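 Modified MTT assay. Cells seeded per well with graded drug: CHO 2.5 × 10^3, B16 5 × 10^3, P388 and LLC 10^4, HL-60 and LoVo 5 × 10^4. After 68 h, MTT (2.5 mg/mL) added for 4 h at 37 °C. Formazan dissolved in DMSO and A550 read. Inhibition taken as fractional A550 decrease vs control. IC50/IC90 from Chou's median-effect equation.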

The subject of assay [2] is HL-60. The assay is described as follows: Cytotoxic activity against Human promyelocytic Leukemia HL-60 Concentration of agent required to reduce cell viability by 50%. Type of assay: functional, cell-based. An outline of the steps: as §1
The test system of assay [3] is P388. The assay is described as follows: Cytotoxic activity against Murine Lymphocytic Leukemia P388 Concentration of agent required to reduce cell viability by 50%. Type of assay: functional, cell-based. Particulars: Mus musculus. In a few lines: as §1
Assay [4] has as its system P388. The assay is described as follows: Cytotoxic activity Murine Lymphocytic Leukemia P388 Concentration of agent required to reduce cell viability by 90%. Particulars: Mus musculus. Type of assay: functional. In a few lines:
as §1

For assay [5], the system named is B16. The assay can be described thus: Cytotoxic activity against solid tumor, B16 (murine melanoma) Concentration of agent required to reduce cell viability by 90%. Type of assay: functional. The following applies: Mus musculus. An outline of the steps:
as §1

In assay [6] the test system is B16. The assay is described as follows: Cytotoxic activity against solid tumor, B16 (murine melanoma) Concentration of agent required to reduce cell viability by 50%. Type of assay: functional, cell-based. The following applies: Mus musculus. An outline of the steps: as §1
The test system of assay [7] is CHO. The assay can be described thus: Cytotoxic activity against solid tumor, CHO (Chinese hamster ovaric carcinoma) Concentration of agent required to reduce cell viability by 50%. Type of assay: functional, cell-based. Particulars: Cricetulus griseus. An outline of the steps: as §1
The subject of assay [8] is CHO. The assay is described as follows: Cytotoxic activity against solid tumor, CHO (Chinese hamster ovaric carcinoma) Concentration of agent required to reduce cell viability by 90%. Type of assay: functional. Particulars: Cricetulus griseus. An outline of the steps:
as §1

For assay [9], the system named is LoVo. The assay is described as follows: Cytotoxic activity against solid tumor, LoVo, (human colon adenocarcinoma) Concentration of agent required to reduce cell viability by 90%. Type of assay: functional. An outline of the steps:
as §1

Assay [10] deals with LoVo. The assay can be described thus: Cytotoxic activity against solid tumor, LoVo, (human colon adenocarcinoma) Concentration of agent required to reduce cell viability by 50%. Type of assay: functional, cell-based. In a few lines:
as §1

For assay [11], the system named is Lewis lung carcinoma cell line. The assay can be described thus: Cytotoxic activity against solid tumor LLC(Lewis lung carcinoma), concentration of agent required to reduce cell viability by 50%. Particulars: Mus musculus. Type of assay: functional, cell-based. An outline of the steps:
as §1

Assay [12] relates to Lewis lung carcinoma cell line. The assay is described as follows: Cytotoxic activity against solid tumor LLC(Lewis lung carcinoma), concentration of agent required to reduce cell viability by 90%. Type of assay: functional. The following applies: Mus musculus. An outline of the steps: as §1

SMILES strings stand for the structures. Some results are limits rather than exact numbers.

One may read the IC90 as the point of the concentration-response curve where the effect stands at 90%. The IC50 is the midpoint of a concentration-inhibition curve. Low values mean greater potency, high ones weaker potency. For `CN1CCN(c2cc3c(cc2N)c(=O)c2c(O)cc(O)cc2n3C)CC1`, the IC90 is 39 µM with HL-60 [1] and 11 µM with P388 [4]. Besides, the results for the IC50 with HL-60 [2] and in the assay with P388 [3] were 24 µM and 7.2 µM, respectively.

In the case of `CCN(CC)CCn1c2cc(O)c(N)cc2c(=O)c2c(O)cc(O)cc21`, the IC90 was > 100 µM in the assay on HL-60 [1] and 56 µM in the assay on P388 [4]. Besides, the IC50 with HL-60 [2] was > 100 µM; with P388 [3], 26 µM.

As for `CCn1c2cc(N3CC(C)NC(C)C3)c(N)cc2c(=O)c2c(O)cc(O)cc21` (stereo not drawn), the IC90 was 32 µM with B16 [5]; 38 µM in the assay on CHO [8]; 32 µM with HL-60 [1]; 37 µM in the assay on LoVo [9]; 43 µM in [12]; 18 µM in the assay with P388 [4]. In addition, the half-maximal inhibitory concentration (IC50) amounted to 22 µM in the assay with B16 [6]; 12 µM with CHO [7]; 21 µM with HL-60 [2]; 21 µM in the assay with LoVo [10]; 29 µM in assay [11]; 6.2 µM in the assay on P388 [3].

In the case of `CCn1c2cc(Cl)ccc2c(=O)c2c(O)cc(O)cc21`, the concentration for an effect of 90% (IC90) in the assay on HL-60 [1] and in the assay on P388 [4] was > 100 µM each time. The IC50 in the assay with HL-60 [2] and with P388 [3] was > 100 µM in each case.

`CCN(CC)CCn1c2cc(N3CCSCC3)c(N)cc2c(=O)c2c(O)cc(O)cc21` gave an IC50 in the assay with P388 [3] of 8.8 µM. Further, the 90% effect level in the assay with P388 [4] (IC90) was put at 19 µM.

Take `CN1CCN(c2cc3nc4cc(O)cc(O)c4c(O)c3cc2N)CC1`: the concentration for an effect of 90% (IC90) in the assay on HL-60 [1] and in the assay on P388 [4] was > 100 µM each time. Moreover, the IC50 is > 100 µM with HL-60 [2] and 57 µM in the assay on P388 [3].

For the compound `CCN(CC)CCNc1cc2c(cc1N)c(=O)c1c(O)cc(O)cc1n2CC`, the 90% effect concentration (IC90) stood at 38 µM in the assay with B16 [5]; 17 µM with CHO [8]; 46 µM in the assay on HL-60 [1]; 30 µM in the assay on LoVo [9]; 46 µM in assay [12]; 11 µM with P388 [4]. Besides, the IC50 in the assay on B16 [6] was determined as 10 µM; in the assay on CHO [7] it was 8.1 µM; with HL-60 [2], 19 µM; with LoVo [10] it was 19 µM; in assay [11] it was 25 µM; in the assay with P388 [3] it was 4.3 µM.

Consider `CCN(CC)c1cc2c(cc1N)c(=O)c1c(O)cc(O)cc1n2CC`, for which the figures for the 90% effect concentration (IC90) with HL-60 [1] and with P388 [4] were 58 µM and 50 µM, respectively. In addition, the IC50 with HL-60 [2] and in the assay on P388 [3] was 24 µM in each case.

`CCN(CC)CCn1c2cc(OC)c(N)cc2c(=O)c2c(O)cc(O)cc21`: the concentration for an effect of 90% (IC90) stood at 11 µM in the assay with B16 [5]; 20 µM in the assay on CHO [8]; 27 µM in the assay with HL-60 [1]; 36 µM in the assay with LoVo [9]; 32 µM in assay [12]; 5.9 µM with P388 [4]. In addition, the IC50 in the assay on B16 [6] turned out to be 3.4 µM; with CHO [7], 5.6 µM; with HL-60 [2], 8.2 µM; with LoVo [10], 11 µM; in [11] it was 10 µM; with P388 [3], 2.8 µM.

`CCn1c2cc(N3CCSCC3)c(N)cc2c(=O)c2c(O)cc(O)cc21`: in the assay on P388 [3], the concentration for half-maximal inhibition (IC50) is > 100 µM. In the assay on P388 [4], the IC90 is > 100 µM.

`CCn1c2cc(N3CCCC3)c(N)cc2c(=O)c2c(O)cc(O)cc21`: the IC50 in the assay on P388 [3] was > 100 µM. The concentration for an effect of 90% (IC90) in the assay with P388 [4] is > 100 µM.

With `CCN(CC)CCn1c2cc(NC)c(N)cc2c(=O)c2c(O)cc(O)cc21`, the IC90 with B16 [5] came to 24 µM; with CHO [8] it was 36 µM; in the assay on HL-60 [1] it was 27 µM; in the assay on LoVo [9] it was 44 µM; in [12], 64 µM; in the assay with P388 [4] it was 7 µM. In addition, the IC50 with B16 [6] was found to be 3.8 µM; in the assay with CHO [7], 8.2 µM; in the assay on HL-60 [2], 9.7 µM; in the assay with LoVo [10], 26 µM; in assay [11], 23 µM; with P388 [3], 3.9 µM.

Take `CCN(CC)CCn1c2cc(N3CCCC3)c(N)cc2c(=O)c2c(O)cc(O)cc21`: the IC90 is > 100 µM with HL-60 [1] and 21 µM in the assay with P388 [4]. Further, the IC50 in the assay with HL-60 [2] worked out at 96 µM; with P388 [3] it was 9.7 µM.
